Experimental data as given in ChEMBL document CHEMBL5154918, “Synthesis and Biological Characterization of a Series of 2-Sulfonamidebenzamides as Allosteric Modulators of MrgX1” (ACS Med Chem Lett, 2022).

How the values were obtained:
[1] = molecular target: T1, Mas-related G-protein coupled receptor member X1 (Homo sapiens, UniProt Q96LB2); assay: Positive allosteric modulator activity at human MRGPRX1 expressed in HEK293 cells assessed as maximal efficacy at 5 uM in presence of BAM8-22 by Fluo4-dye based FLIPR assay relative to control; format: cell-based
T1 sequence (Q96LB2 whole entry): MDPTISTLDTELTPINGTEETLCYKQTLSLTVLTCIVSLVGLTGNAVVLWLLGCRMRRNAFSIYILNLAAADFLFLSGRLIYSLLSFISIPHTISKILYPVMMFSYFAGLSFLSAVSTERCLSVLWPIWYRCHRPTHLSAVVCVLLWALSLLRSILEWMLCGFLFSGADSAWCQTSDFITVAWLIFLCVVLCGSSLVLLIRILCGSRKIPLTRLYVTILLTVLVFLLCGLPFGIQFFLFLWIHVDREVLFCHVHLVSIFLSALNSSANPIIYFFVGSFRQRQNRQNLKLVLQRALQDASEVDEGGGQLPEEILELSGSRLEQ

[2] = molecular target: T1, Mas-related G-protein coupled receptor member X1; assay: Positive allosteric modulator activity at human MRGPRX1 expressed in HEK293 cells in presence of BAM8-22 by Fluo4-dye based FLIPR assay; format: cell-based
Outline: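 HEK293 cells expressing MrgX1. Compounds tested in the presence of 10 nM BAM8-22. Emax normalized to control compound ML382; mean ± SEM of n = 2 experiments.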

[3] = Microsomal stability in human liver microsomes assessed as intrinsic clearance; format: ADME, Microsome; conditions: read-out: CLH
Outline: (§1)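 Intrinsic clearance measured in human and mouse liver microsomes. Hepatic clearance predicted from it with the well-stirred organ CL model, binding terms excluded.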

[4] = Microsomal stability in mouse liver microsomes assessed as intrinsic clearance; format: ADME, Microsome; conditions: read-out: CLH; outline: as §1
[5] = Plasma protein binding in human assessed as unbound fraction; format: ADME, cell-free; conditions: read-out: PPB
Outline: (§2)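 Equilibrium dialysis in human and mouse plasma; results expressed as […] fraction unbound.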

[6] = Plasma protein binding in mouse assessed as unbound fraction; format: ADME, cell-free; conditions: read-out: PPB; outline: as §2
[7] = Volume of distribution at steady state in Sprague-Dawley rat at 0.25 mg/kg, iv bolus injection administered as cassette dose; format: ADME, organism-based; conditions: in vivo, read-out: Vdss
Outline: (§3)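 Male Sprague–Dawley rats, 5-in-1 cassette, 0.25 mg/kg IV of each test article in DMSO:PEG400:EtOH:Saline (5:48:10:37). Plasma sampled at 0.0833, 0.25, 0.5, 1, 3, 4, 8 and 24 h, plus Day 2 at 0.25 h post dose.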

[8] = AUC in Sprague-Dawley rat at 0.25 mg/kg, iv bolus injection administered as cassette dose; format: ADME, organism-based; set-up: dose 0.25 mg/kg, route iv; conditions: in vivo; outline: as §3
[9] = Half life in Sprague-Dawley rat at 0.25 mg/kg, iv bolus injection administered as cassette dose; format: ADME, organism-based; conditions: in vivo; outline: as §3
[10] = Clearance in Sprague-Dawley rat at 0.25 mg/kg, iv bolus injection administered as cassette dose; format: ADME, organism-based; conditions: in vivo; outline: as §3
[11] = molecular target: Translocator protein (Homo sapiens, UniProt P30536); assay: Binding affinity to peripheral benzodiazepine receptor (unknown origin)
Sequence of Translocator protein (P30536 whole entry): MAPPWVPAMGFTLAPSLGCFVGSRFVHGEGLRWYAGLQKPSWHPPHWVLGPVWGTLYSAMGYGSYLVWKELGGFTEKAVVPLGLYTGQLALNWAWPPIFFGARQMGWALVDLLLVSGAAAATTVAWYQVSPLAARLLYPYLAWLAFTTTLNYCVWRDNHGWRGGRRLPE

[12] = Drug concentration in Sprague-Dawley rat plasma at 0.25 mg/kg measured up to 48.25 hrs; format: ADME, organism-based
Outline: (§4)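 Brain sampled on Day 2 at 0.25 h, with matching plasma, after a 0.25 mg/kg IV cassette dose (5-in-1) in male Sprague–Dawley rats. Vehicle was DMSO:PEG400:EtOH:Saline (5:48:10:37). Kp is total brain/plasma concentration ratio.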

[13] = Drug concentration in Sprague-Dawley rat brain at 0.25 mg/kg measured up to 48.25 hrs; format: ADME, organism-based; conditions: read-out: Ct; outline: as §4
[14] = Ratio of drug concentration in brain to plasma in Sprague-Dawley rat at 0.25 mg/kg measured after 15 mins; format: ADME, organism-based; conditions: brain and plasma; outline: as §4
[15] = Half life in mouse at 2 mg/kg, ip administered as discrete dose; format: ADME, organism-based; conditions: in vivo
Outline: (§5)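 Discrete (single-compound) mouse PK, dosed IP at 2 mg/kg in 10% DMSO/10% cremophor EL/30% PEG400/50% water. Plasma and brain concentrations measured; brain:plasma ratio reported.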

[16] = Tmax in mouse at 2 mg/kg, ip administered as discrete dose; format: ADME, organism-based; conditions: in vivo; outline: as §5
[17] = Cmax in mouse at 2 mg/kg, ip administered as discrete dose; format: ADME, organism-based; set-up: dose 2 mg/kg, route ip; conditions: in vivo; outline: as §5
[18] = AUC in mouse at 2 mg/kg, ip administered as discrete dose; format: ADME, organism-based; set-up: dose 2 mg/kg, route ip; conditions: in vivo; outline: as §5
[19] = Ratio of drug concentration in brain to plasma in mouse at 2 mg/kg, ip administered as discrete dose; format: ADME, organism-based; conditions: brain and plasma, read-out: BPR; outline: as §5
[20] = filed as positive allosteric modulator

Emax [1, 20] [%] | Emax [1] [%] | EC50 [2] [nM] | Compound | other results
70.6 |  |  | CCOc1ccccc1NC(=O)c1ccc(NS(=O)(=O)C2CC2)cc1 | 
 | -10.5 |  | CCOc1cc(F)ccc1NC(=O)c1ccccc1NS(=O)(=O)C1CC1 | 
74 |  | 285 | CCOc1ccc(F)cc1NC(=O)c1ccccc1NS(=O)(=O)CC | 
 | 20.7 |  | COCCOc1ccccc1NC(=O)c1ccccc1NS(=O)(=O)C1CC1 | 
 | -5.7 |  | CCOc1ccccc1Nc1nn(S(=O)(=O)C2CC2)c2ccccc12 | 
89.5 |  | 366 | CCS(=O)(=O)Nc1ccc(Cl)cc1C(=O)Nc1ccccc1OCC(F)(F)F | 
 | -15.6 |  | COc1ccc(NC(=O)c2ccccc2NS(=O)(=O)C2CC2)cc1 | 
 | -11.9 |  | COc1ccccc1N(C)C(=O)c1ccccc1NS(=O)(=O)C1CC1 | 
110 |  | 54 | CCOc1ccccc1NC(=O)c1cc(Cl)ccc1NS(=O)(=O)C1CC1 | CLint scaled [3]: 130 mL/min/kg; CLint scaled [4]: 1470 mL/min/kg; fraction unbound [5]: 0.001; fraction unbound [6]: 0.001
 | 7.5 |  | CCOc1ccccc1-c1nnc(-c2ccccc2NS(=O)(=O)C2CC2)[nH]1 | 
127 |  | 13 | CCOc1ccc(F)cc1NC(=O)c1cc(F)ccc1NS(=O)(=O)C1CC1 | Vd [7]: 0.34 L/kg; AUC [8]: 304 ng·h/mL; half-life [9]: 24.6 min; clearance [10]: 14.1 mL/min/kg; Ki [11]: 71 nM; CLint scaled [3]: 59.4 mL/min/kg; CLint scaled [4]: 980 mL/min/kg; fraction unbound [5]: 0.002; fraction unbound [6]: 0.011; concentration at 48.25 h [12]: 297 ng/mL; concentration at 48.25 h [13]: 55.9 ng/g; Kp at 0.25 h [14]: 0.19; half-life [15]: 7.2 min; Tmax [16]: 10.2 min; Cmax [17]: 1280 ng/mL; AUC [18]: 426 ng·h/mL; Kp [19]: 0.2
104 |  | 55 | CCOc1ccc(F)cc1NC(=O)c1cc(Cl)ccc1NS(=O)(=O)C1CC1 | CLint scaled [3]: 138 mL/min/kg; CLint scaled [4]: > 2400 mL/min/kg; fraction unbound [5]: 0.001; fraction unbound [6]: 0.003
 | 3.2 |  | CCOc1ccccc1NC(=O)c1ccc(C)cc1NS(=O)(=O)C1CC1 | 
 | 23.8 |  | CCOc1cccc2nc(-c3ccccc3NS(=O)(=O)C3CC3)[nH]c12 | 
107 |  | 98 | CCOc1ccccc1NC(=O)c1cc(F)ccc1NS(=O)(=O)CC | CLint scaled [3]: 36 mL/min/kg; CLint scaled [4]: 269 mL/min/kg; fraction unbound [5]: 0.002; fraction unbound [6]: 0.041
 | 12.1 |  | CCOc1ccccc1NC(=O)c1ccncc1NS(=O)(=O)C1CC1 | 
80.8 |  | 506 | CCCOc1ccccc1NC(=O)c1ccccc1NS(=O)(=O)C1CC1 | CLint scaled [3]: 116 mL/min/kg; CLint scaled [4]: 4890 mL/min/kg; fraction unbound [5]: < 0.003; fraction unbound [6]: 0.015

Emax [1, 20] [%] | Emax [1] [%] | EC50 [2] [nM] | Compound | other results
58.4 |  |  | CCS(=O)(=O)Nc1ccc(C)cc1C(=O)Nc1ccccc1OCC(F)(F)F | 
 | 0.1 |  | CCOc1ccccc1NC(=O)c1ncccc1NS(=O)(=O)C1CC1 | 
100 |  | 124 | CCOc1ccccc1NC(=O)c1ccccc1NS(=O)(=O)C1CC1 | CLint scaled [3]: 61.9 mL/min/kg; CLint scaled [4]: 1060 mL/min/kg; fraction unbound [5]: 0.004; fraction unbound [6]: 0.017
 | -11.7 |  | CCOc1ccccc1Nc1nn(S(=O)(=O)C2CC2)c2ncccc12 | 
80.1 |  | 3140 | O=C(Nc1ccccc1OC1CCCC1)c1ccccc1NS(=O)(=O)C1CC1 | 
83.1 |  | 2830 | CC(C)Oc1ccccc1NC(=O)c1ccccc1NS(=O)(=O)C1CC1 | 
 | -44.4 |  | CCOc1ccccc1NC(=O)c1cccc(NS(=O)(=O)C2CC2)c1 | 
 | 8.9 |  | CCOc1ccccc1NC(=O)c1ccc2ccccc2c1NS(=O)(=O)C1CC1 | 
100 |  | 435 | CCS(=O)(=O)Nc1ccc(F)cc1C(=O)Nc1ccccc1OCC(F)(F)F | 
 | 12.7 |  | CCOc1ccccc1CNC(=O)c1ccccc1NS(=O)(=O)C1CC1 | 
 | 7.4 |  | O=C(Nc1cccc2c1OCO2)c1ccccc1NS(=O)(=O)C1CC1 | 
 | 29.1 |  | O=C(Nc1ccccc1OCC(F)(F)F)c1ccc(F)cc1NS(=O)(=O)C1CC1 | 
91.4 |  | 1400 | CCS(=O)(=O)Nc1ccccc1C(=O)Nc1ccc(F)cc1OCC(F)(F)F | CLint scaled [3]: 80 mL/min/kg; CLint scaled [4]: 1210 mL/min/kg; fraction unbound [5]: 0.005; fraction unbound [6]: 0.021
108 |  | 217 | CCOc1ccccc1NC(=O)c1cc(C)ccc1NS(=O)(=O)CC | 
 | 27 |  | O=C(Nc1cccc2c1OCCC2)c1ccccc1NS(=O)(=O)C1CC1 | 
95 |  | 502 | O=C(Nc1ccccc1OCC(F)(F)F)c1ccccc1NS(=O)(=O)C1CC1 | CLint scaled [3]: 40.2 mL/min/kg; CLint scaled [4]: 979 mL/min/kg; fraction unbound [5]: 0.004; fraction unbound [6]: 0.022
89.9 |  | 369 | Cc1ccc(NS(=O)(=O)C2CC2)c(C(=O)Nc2ccccc2OCC(F)(F)F)c1 | 

The remaining lines, values behind:

Compound | Emax [1, 20] [%] | Emax [1] [%] | EC50 [2] [nM] | other results
O=C(c1ccccc1NS(=O)(=O)C1CC1)N1CCOc2ccccc21 |  | 2.7 |  | 
CCOc1ccccc1NC(=O)c1ccc(Cl)cc1NS(=O)(=O)C1CC1 |  | 36.1 |  | 
CCOc1ccc(F)cc1NC(=O)c1cc(Cl)ccc1NS(=O)(=O)CC | 118 |  | 206 | 
CCOc1ccccc1Nc1nn(S(=O)(=O)C2CC2)c2cccnc12 |  | 1.9 |  | 
CCOc1ccccc1NC(=O)c1ccc(F)cc1NS(=O)(=O)C1CC1 | 67.6 |  | 860 | 
CCOc1ccc(F)cc1NC(=O)c1cc(F)ccc1NS(=O)(=O)CC | 136 |  | 31 | CLint scaled [3]: 69.1 mL/min/kg; CLint scaled [4]: 1240 mL/min/kg; fraction unbound [5]: 0.002; fraction unbound [6]: 0.001
CCOc1ccccc1-c1nnc(-c2ccccc2NS(=O)(=O)C2CC2)o1 |  | 6.7 |  | 
CCOc1ccccc1NC(=O)c1cc(F)ccc1NS(=O)(=O)C1CC1 | 102 |  | 173 | CLint scaled [3]: 45.4 mL/min/kg; CLint scaled [4]: 383 mL/min/kg; fraction unbound [5]: 0.004; fraction unbound [6]: 0.041
CCOc1ccccc1NC(=O)c1cc(C)ccc1NS(=O)(=O)C1CC1 | 104 |  | 103 | CLint scaled [3]: 75.1 mL/min/kg; CLint scaled [4]: 410 mL/min/kg; fraction unbound [5]: 0.003; fraction unbound [6]: 0.043
O=C(Nc1cccc2c1OC(F)(F)O2)c1ccccc1NS(=O)(=O)C1CC1 |  | 14.6 |  | 
CCOc1ccccc1NC(=O)c1cc(Cl)ccc1NS(=O)(=O)CC | 89.2 |  | 407 | 
CC1(C)Oc2cccc(NC(=O)c3ccccc3NS(=O)(=O)C3CC3)c2O1 |  | -25.6 |  | 
O=C(Nc1cccc2occc12)c1ccccc1NS(=O)(=O)C1CC1 | 53.4 |  | 14200 | 
O=C(c1ccccc1NS(=O)(=O)C1CC1)N1CCCc2ccccc21 |  | 6.8 |  | 
O=C(Nc1ccccc1OCC(F)(F)F)c1cc(F)ccc1NS(=O)(=O)C1CC1 | 59.8 |  |  | 
CCOc1ccccc1NC(=O)c1cc2ccccc2cc1NS(=O)(=O)C1CC1 |  | 29.7 |  | 
O=C(Nc1ccccc1OCC1CC1)c1ccccc1NS(=O)(=O)C1CC1 | 61.5 |  | 1360 | 
O=C(Nc1ccc2c(c1)OCCO2)c1ccccc1NS(=O)(=O)C1CC1 |  | 2.1 |  | 
Cc1cc2cccc(NC(=O)c3ccccc3NS(=O)(=O)C3CC3)c2o1 | 66.3 |  | 1040 | CLint scaled [3]: 74.9 mL/min/kg; CLint scaled [4]: 1460 mL/min/kg; fraction unbound [5]: < 0.003; fraction unbound [6]: 0.026
CCOC1CCCCC1NC(=O)c1ccccc1NS(=O)(=O)C1CC1 (configuration not stated) |  | 24.2 |  | 
CCOc1ccc(F)cc1NC(=O)c1cc(C)ccc1NS(=O)(=O)CC | 128 |  | 80 | CLint scaled [3]: 69.3 mL/min/kg; CLint scaled [4]: 1000 mL/min/kg; fraction unbound [5]: 0.003; fraction unbound [6]: 0.014
CCOc1cccnc1NC(=O)c1ccccc1NS(=O)(=O)C1CC1 |  | 1.6 |  | 
O=C(Nc1ccccc1OCC(F)(F)F)c1cc(Cl)ccc1NS(=O)(=O)C1CC1 | 103 |  | 915 | 
CCOc1ccc(NC(=O)c2ccccc2NS(=O)(=O)C2CC2)c(OCC)c1 | 73.2 |  | 1090 | 
O=C(Nc1cccc2c1OCCO2)c1ccccc1NS(=O)(=O)C1CC1 |  | 37.9 | 9010 | 
